The values below come from ChEMBL document CHEMBL1154725, “Synthesis and antitumor evaluation of novel diarylsulfonylurea derivatives: molecular modeling applications” (2010).

Broadly, the GI50 is the concentration giving 50% growth inhibition. The low end stands for greater sensitivity of the cells, the high end for lower sensitivity of the cells.

Holding throughout (format): functional
The nature of test [1]: Growth inhibition of human Prostate cancer cells after 48 hrs. Particulars: Cancer cell lines. An outline of the steps:
(§1)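 NCI in vitro human tumour cell line screen (about 60 lines, nine subpanels). Compounds dissolved in DMSO, diluted in phosphate-buffered saline (final DMSO under 1%), tested at five concentrations from 0.01 to 100, in duplicate wells. Cells at 6 × 10⁴ cells/mL, 37 °C, 5% CO₂, 48 h. GI50 (50% decrease in net growth) taken from log concentration versus % growth inhibition curves; subpanel values are subpanel mean-graph midpoints.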

Test [2] in a line: Growth inhibition of human Ovarian cancer cells after 48 hrs. Particulars: Cancer cell lines. An outline of the steps:
as §1

For test [3], the system named is UACC-257. Kind of test: Growth inhibition of human UACC257 cells after 48 hrs. Particulars: UACC-257, 48 h. An outline of the steps: as §1
Test [4] relates to Leukemia cell. Kind of test: Growth inhibition of human Leukemia cells after 48 hrs. An outline of the steps: as §1
For test [5], the system named is MCF7. Kind of test: Growth inhibition of human MCF7 cells after 48 hrs. Particulars: MCF7, 48 h. An outline of the steps:
as §1

Test [6] has as its system EKVX. Put plainly: Growth inhibition of human EKVX cells after 48 hrs. An outline of the steps: as §1
Test [7] can be described thus: Growth inhibition of human Renal cancer cells after 48 hrs. The conditions noted are these: Cancer cell lines. An outline of the steps: as §1
In test [8] the test system is HCC 2998. Kind of test: Growth inhibition of human HCC2998 cells after 48 hrs. Particulars: HCC 2998, 48 h. An outline of the steps: as §1
Test [9] has as its system Melanoma cell. Kind of test: Growth inhibition of human Melanoma cells after 48 hrs. An outline of the steps:
as §1

Test [10] is described as follows: Growth inhibition of human Colon cancer cells after 48 hrs. Particulars: Cancer cell lines. An outline of the steps: as §1
The subject of test [11] is NSCLC. Kind of test: Growth inhibition of human NSCLC cell after 48 hrs. An outline of the steps:
as §1

Test [12] can be described thus: Growth inhibition of human CNS cancer cells after 48 hrs. Particulars: Cancer cell lines. An outline of the steps:
as §1

Test [13] concerns OVCAR-3. Put plainly: Growth inhibition of human OVCAR-3 cells after 48 hrs. Particulars: OVCAR-3, 48 h. An outline of the steps:
as §1

A short description of test [14]: Growth inhibition of human Breast cancer cells after 48 hrs. Particulars: Cancer cell lines. An outline of the steps:
as §1

For the compound `CCCNC(=O)c1c(NC(=O)NS(=O)(=O)c2ccccc2)sc2c1CCCCC2`, the GI50 in [1] was 90.2 µM; in test [2] it was 76.5 µM; in [3] it was greater than 100 µM; in test [4], 42.2 µM; in [5] it was greater than 100 µM; in test [6], 6.2 µM. The GI50 was 80.3 µM in test [7]; greater than 100 µM in [8]; 65.3 µM in test [9]; 85.3 µM in [10]; 54.2 µM in test [11]; 72.5 µM in test [12]. In addition, the GI50 in [13] was greater than 100 µM; in [14], 70.3 µM.
For `O=C(Nc1sc2c(c1C(=O)NNc1ccc(Br)cc1)CCCCC2)NS(=O)(=O)c1ccccc1`, the GI50 is greater than 100 µM in test [1]; 10.2 µM in test [2]; greater than 100 µM in test [3]; greater than 100 µM in [4]; greater than 100 µM in test [5]; greater than 100 µM in [6]. Moreover, the GI50 was 11.5 µM in test [7]; 1.6 µM in test [8]; 31.3 µM in test [9]; 1.6 µM in test [10]; 11.5 µM in test [11]; 25.5 µM in [12]. Further, the GI50 stood at 14.8 µM in test [13] and 5.3 µM in test [14].
Take `O=C(Nc1sc2c(c1C(=O)NNc1ccc(Cl)cc1)CCCCC2)NS(=O)(=O)c1ccccc1`: the GI50 in test [1] was 14.5 µM; in test [2], 7.5 µM; in test [3] it was greater than 100 µM; in [4] it was 30.6 µM; in test [5] it was 8.3 µM; in [6], greater than 100 µM. Also, the GI50 in [7] is greater than 100 µM; in test [8], 2.9 µM; in test [9], 4.2 µM; in [10] it was 1.2 µM; in [11], 8.6 µM; in test [12], 12 µM. Besides, the figures for the GI50 in test [13] and in [14] were greater than 100 µM and 5.9 µM, respectively.
`O=C(Nc1sc2c(c1C(=O)NNc1ccccc1)CCCCC2)NS(=O)(=O)c1ccccc1`: the GI50 in test [1] is greater than 100 µM; in test [2] it was 15.2 µM; in [3], greater than 100 µM; in test [4], 18.6 µM; in test [5] it was greater than 100 µM; in test [6] it was greater than 100 µM. The GI50 in [7] turned out to be 26.3 µM; in test [8], 6.3 µM; in [9] it was 32.3 µM; in [10], 7 µM; in test [11], 16 µM; in test [12] it was 30.9 µM. Further, the values for the GI50 in [13] and in test [14] were 15.2 µM and 18.5 µM, respectively.
For the compound `NNC(=O)c1c(NC(=O)NS(=O)(=O)c2ccccc2)sc2c1CCCCC2`, the GI50 in [1] was 15.8 µM; in [2], 1.5 µM; in test [3] it was 2.8 µM; in test [4], 30.3 µM; in test [5], 4.2 µM; in [6] it was greater than 100 µM. For the same compound, the GI50 in test [7] was greater than 100 µM; in [8], 0.9 µM; in test [9], 4.5 µM; in test [10], 3.5 µM; in [11] it was 10.5 µM; in test [12] it was greater than 100 µM. The GI50 was greater than 100 µM in [13] and 4.5 µM in test [14].
For the compound `O=C(Nc1sc2c(c1C(=O)N1CCN(c3ccccc3)CC1)CCCCC2)NS(=O)(=O)c1ccccc1`, the GI50 in test [1] was 60.3 µM; in test [2] it was 36.2 µM; in test [3] it was greater than 100 µM; in [4], greater than 100 µM; in test [5], greater than 100 µM; in test [6], greater than 100 µM. Besides, the GI50 in [7] came to 65.2 µM; in test [8], 16.9 µM; in test [9] it was 52.3 µM; in test [10], 11.5 µM; in test [11] it was 36.2 µM; in test [12], 55.8 µM. The concentration for 50% growth inhibition (GI50) in test [13] is 11.9 µM; in test [14], 58.2 µM.
With `CCCCNC(=O)c1c(NC(=O)NS(=O)(=O)c2ccccc2)sc2c1CCCCC2`, the GI50 was 92.6 µM in test [1]; greater than 100 µM in [2]; greater than 100 µM in test [4]; 72.3 µM in test [7]; 76.7 µM in test [9]; 65.2 µM in test [10]. Besides, the 50% growth inhibitory concentration (GI50) in test [11] was found to be 30.3 µM; in test [12], 85.3 µM; in [14] it was 85.2 µM.
As to `O=c1[nH]c2sc3c(c2c(=O)n1S(=O)(=O)c1ccccc1)CCCCC3`, the GI50 in test [1] is 34.2 µM; in test [2] it was 34.2 µM; in test [3] it was greater than 100 µM; in test [4] it was 42.2 µM; in test [5] it was greater than 100 µM; in test [6], 3.8 µM. Moreover, the GI50 in test [7] is 50.2 µM; in [8], 19.5 µM; in [9] it was 26.2 µM; in test [10] it was 20.5 µM; in test [11], 9.3 µM; in test [12], 81.3 µM. Moreover, the GI50 in test [13] is greater than 100 µM; in test [14] it was 22.5 µM.
On to `CN1CCN(C(=O)c2c(NC(=O)NS(=O)(=O)c3ccccc3)sc3c2CCCCC3)CC1`, for which the GI50 was 80.2 µM in test [1]; 31.3 µM in test [2]; greater than 100 µM in [3]; greater than 100 µM in test [4]; greater than 100 µM in test [5]; greater than 100 µM in test [6]. Further, the GI50 in test [7] worked out at 42.3 µM; in test [8], 15.3 µM; in [9] it was 61.2 µM; in [10], 9.2 µM; in [11] it was 22.3 µM; in [12], 56.2 µM. Further, the GI50 in test [13] was greater than 100 µM; in [14], 49.2 µM.
